The source made the active and inactive calls. No cut-off for these calls is given here.
Legend:
[1] = Inhibition of His-6-tagged HIV-1 integrase-recombinant flag-tagged LEDGF/p75 (unknown origin) interaction after 1hr by AlphaScreen assay
Summary of the method: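 AlphaScreen. Ni-chelate acceptor and anti-flag donor beads were added (20 µg/ml each final), then incubated 1 h at 30 °C in low light. Acceptor-bead light emission was read.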

[2] = Inhibition of His-6-tagged HIV-1 integrase-recombinant flag-tagged LEDGF/p75 (unknown origin) interaction at 100 uM after 1hr by AlphaScreen assay
[3] = Cytotoxicity against human MT4 cells assessed as cell viability by MTT assay; assay type: cell-based
Summary of the method: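 Uninfected MT-4 lymphocytes exposed to fivefold serial compound dilutions, run in parallel with the antiviral test. Viability read by MTT reduction to formazan by mitochondrial dehydrogenase, measured spectrophotometrically. CC50 = concentration lowering MT-4 viability by 50%.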

[4] = Selectivity index, ratio of CC50 for human MT4 cells to EC50 for HIV-1 3B; assay type: toxicity, cell-based; details: read-out: Ratio CC50/EC50
Summary of the method: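 Ratio CC50/EC50. CC50 comes from the MTT viability assay on uninfected MT-4 cells. EC50 comes from the MTT protection assay on MT-4 cells infected with HIV(IIIB).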

[5] = system: Human immunodeficiency virus 1; test: Antiviral activity against HIV-1 3B infected in MT4 cells assessed as inhibition of virus-induced cytopathic effect by MTT assay; assay type: functional, organism-based; details: Human immunodeficiency virus 1, 3B
Summary of the method: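 MT-4 lymphocytes infected with 100–300 CCID50 of HIV(IIIB) stock (CCID50 titrated on MT-4 cells), with fivefold serial compound dilutions. Protection against virus-induced cytopathic effect read by MTT reduction to formazan, measured spectrophotometrically. EC50 = concentration giving 50% protection against CPE.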

[6] = biological target: Human immunodeficiency virus type 1 integrase (Human immunodeficiency virus 1, UniProt Q7ZJM1); test: Inhibition of HIV-1 integrase strand transfer activity using 3'-end biotin labelled oligonucleotide/5'-end digoxigenin labelled oligonucleotide as substrate after 1 hr by ELISA
Sequence of Human immunodeficiency virus type 1 integrase (Q7ZJM1 whole entry): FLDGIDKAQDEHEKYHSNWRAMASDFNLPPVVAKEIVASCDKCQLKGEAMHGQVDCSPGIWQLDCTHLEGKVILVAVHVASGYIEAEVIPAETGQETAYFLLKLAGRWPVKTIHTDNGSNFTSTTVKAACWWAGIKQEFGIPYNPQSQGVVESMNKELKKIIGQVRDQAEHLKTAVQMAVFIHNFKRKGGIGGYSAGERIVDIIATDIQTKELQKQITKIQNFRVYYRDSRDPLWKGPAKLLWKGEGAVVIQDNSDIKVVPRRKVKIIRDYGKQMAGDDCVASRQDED
Summary of the method: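 ELISA strand-transfer assay. Integrase (diluted in 750 mM NaCl, 10 mM Tris pH 7.6, 10% glycerol, 1 mM β-mercaptoethanol; 1.6 µM) was mixed with annealed oligonucleotides (7 nM): a 3'-biotin strand plus a 5'-digoxigenin strand lacking 3'-terminal GT. Buffer contained MgCl2, DTT, HEPES pH 7.5, 5% PEG and 15% DMSO. Incubation 1 h at 37 °C, NaOH denaturation, detection on avidin-coated plates.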

Compound: COc1ccc2c(c1)c(C(=O)/C=C(\O)C(=O)O)cn2Cc1ccc(-c2ccccc2)cc1
- IC50 [1]: > 100 µM
- inhibition [2]: 59%

Compound: O=C(O)/C(O)=C/C(=O)c1cn(Cc2ccc(C(F)(F)F)cc2C(F)(F)F)c2ccc(Cl)cc12
- IC50 [1]: 3.8 µM
- inhibition [2]: 80%

Compound: CC(C)(C)c1ccc(Cn2cc(C(=O)C3=C(O)C(=O)OC3)c3cc(F)ccc32)cc1
- IC50 [1]: 36.2 µM
- inhibition [2]: 96%

Compound: COc1ccc2c(c1)c(C(=O)C1=C(O)C(=O)OC1)cn2Cc1ccc(-c2ccccc2)cc1
- inhibition [2]: 51%

Compound: O=C1OCC(C(=O)c2cn(Cc3ccc(-c4ccccc4)cc3)c3ccc(F)cc23)=C1O
- IC50 [1]: 15.8 µM
- inhibition [2]: 89%

Compound: Cc1cc(C)cc(Cn2cc(C(=O)/C=C(\O)C(=O)O)c3cc(Cl)ccc32)c1
- CC50 [3]: > 125 µM
- inhibition [2]: inactive
- selectivity ratio [4]: > 2
- EC50 [5]: 56.1 µM

Compound: CC(C)(C)c1ccc(Cn2cc(C(=O)C3=C(O)C(=O)OC3)c3cc(Cl)ccc32)cc1
- CC50 [3]: 53 µM
- IC50 [1]: 52.5 µM
- inhibition [2]: 83%
- selectivity ratio [4]: 2
- EC50 [5]: 23.4 µM

Compound: O=C(O)/C(O)=C/C(=O)c1cn(Cc2ccc(-c3ccccc3)cc2)c2ccc(Cl)cc12
- inhibition [2]: 31%

Compound: COc1ccc2c(c1)c(C(=O)C1=C(O)C(=O)OC1)cn2Cc1cc(C)cc(C)c1
- inhibition [2]: 66%

Compound: O=C1OCC(C(=O)c2cn(Cc3ccc(C(F)(F)F)cc3)c3ccc(F)cc23)=C1O
- IC50 [1]: 12.2 µM
- inhibition [2]: 65%

Compound: Cc1cc(C)c(Cn2cc(C(=O)C3=C(O)C(=O)OC3)c3cc(Cl)ccc32)c(C)c1
- CC50 [3]: 40.5 µM
- IC50 [1]: 23.6 µM
- inhibition [2]: 85%
- selectivity ratio [4]: 2
- EC50 [5]: 19.8 µM

Compound: COc1ccc2c(c1)c(C(=O)/C=C(\O)C(=O)O)cn2Cc1cc(C)cc(C)c1
- CC50 [3]: 51 µM
- IC50 [6]: 1.09 µM
- IC50 [1]: 53.9 µM
- inhibition [2]: 89%
- selectivity ratio [4]: 23
- EC50 [5]: 2.24 µM

Compound: O=C1OCC(C(=O)c2cn(Cc3ccc(-c4ccccc4)cc3)c3ccc(Cl)cc23)=C1O
- IC50 [1]: 21.8 µM
- inhibition [2]: 80%

Compound: CC(C)(C)c1ccc(Cn2cc(C(=O)/C=C(\O)C(=O)O)c3cc(Cl)ccc32)cc1
- IC50 [1]: 10 µM
- inhibition [2]: 88%

Compound: Cc1cc(C)c(Cn2cc(C(=O)/C=C(\O)C(=O)O)c3cc(F)ccc32)c(C)c1
- CC50 [3]: 104 µM
- IC50 [6]: 2.51 µM
- IC50 [1]: 15.2 µM
- inhibition [2]: 71%
- selectivity ratio [4]: 21
- EC50 [5]: 5.14 µM

Compound: O=C1OCC(C(=O)c2cn(Cc3ccc(C(F)(F)F)cc3C(F)(F)F)c3ccc(Cl)cc23)=C1O
- IC50 [1]: 21.5 µM
- inhibition [2]: 86%

Compound: O=C(O)/C(O)=C/C(=O)c1cn(Cc2ccc(C(F)(F)F)cc2C(F)(F)F)c2ccc(F)cc12
- inhibition [2]: inactive

Compound: COc1ccc2c(c1)c(C(=O)/C=C(\O)C(=O)O)cn2Cc1ccc(C(F)(F)F)cc1
- inhibition [2]: 40%

Compound: O=C(O)/C(O)=C/C(=O)c1cn(Cc2ccc(C(F)(F)F)cc2)c2ccc(Cl)cc12
- CC50 [3]: 23 µM
- IC50 [6]: 0.26 µM
- IC50 [1]: 32.9 µM
- inhibition [2]: 80%
- selectivity ratio [4]: 5
- EC50 [5]: 5.09 µM

Compound: Cc1cc(C)cc(Cn2cc(C(=O)C3=C(O)C(=O)OC3)c3cc(F)ccc32)c1
- IC50 [1]: 20.3 µM
- inhibition [2]: 73%

Compound: O=C(O)/C(O)=C/C(=O)c1cn(Cc2ccc(-c3ccccc3)cc2)c2ccc(F)cc12
- IC50 [1]: 8.1 µM
- inhibition [2]: 72%

Compound: COc1ccc2c(c1)c(C(=O)/C=C(\O)C(=O)O)cn2Cc1ccc(C(C)(C)C)cc1
- IC50 [1]: 91.7 µM
- inhibition [2]: 65%

Compound: Cc1cc(C)cc(Cn2cc(C(=O)/C=C(\O)C(=O)O)c3cc(F)ccc32)c1
- inhibition [2]: 26%

Compound: O=C(O)/C(O)=C/C(=O)c1cn(Cc2ccc(C(F)(F)F)cc2)c2ccc(F)cc12
- CC50 [3]: 15 µM
- IC50 [6]: 1.55 µM
- IC50 [1]: 17.8 µM
- inhibition [2]: 77%
- selectivity ratio [4]: 2
- EC50 [5]: 7.83 µM

Compound: Cc1cc(C)cc(Cn2cc(C(=O)/C=C(\O)C(=O)O)c3c(O)cccc32)c1
- CC50 [3]: 44 µM
- IC50 [1]: 3.5 µM
- selectivity ratio [4]: 10
- EC50 [5]: 4.63 µM

Compound: Cc1cc(C)cc(Cn2cc(C(=O)C3=C(O)C(=O)OC3)c3cc(Cl)ccc32)c1
- CC50 [3]: 53.5 µM
- IC50 [1]: 23.1 µM
- inhibition [2]: 96%
- selectivity ratio [4]: 3
- EC50 [5]: 16.9 µM

Compound: COc1ccc2c(c1)c(C(=O)C1=C(O)C(=O)OC1)cn2Cc1ccc(C(C)(C)C)cc1
- IC50 [1]: 17.1 µM
- inhibition [2]: 93%

Compound: O=C1OCC(C(=O)c2cn(Cc3ccc(C(F)(F)F)cc3C(F)(F)F)c3ccc(F)cc23)=C1O
- inhibition [2]: 37%

Compound: O=C1OCC(C(=O)c2cn(Cc3ccc(C(F)(F)F)cc3)c3ccc(Cl)cc23)=C1O
- IC50 [1]: 12.3 µM
- inhibition [2]: 92%

Compound: COc1ccc2c(c1)c(C(=O)C1=C(O)C(=O)OC1)cn2Cc1ccc(C(F)(F)F)cc1C(F)(F)F
- IC50 [1]: 39.5 µM
- inhibition [2]: 61%

Compound: COc1ccc2c(c1)c(C(=O)/C=C(\O)C(=O)O)cn2Cc1c(C)cc(C)cc1C
- CC50 [3]: 23.5 µM
- IC50 [6]: 0.42 µM
- IC50 [1]: 33.1 µM
- inhibition [2]: 72%
- selectivity ratio [4]: 8
- EC50 [5]: 3.23 µM

Compound: CC(C)(C)c1ccc(Cn2cc(C(=O)/C=C(\O)C(=O)O)c3cc(F)ccc32)cc1
- inhibition [2]: 33%

Compound: COc1cccc2c1c(C(=O)/C=C(\O)C(=O)O)cn2Cc1ccc(F)cc1
- IC50 [1]: 36.2 µM
- selectivity ratio [4]: 70

Compound: COc1ccc2c(c1)c(C(=O)C1=C(O)C(=O)OC1)cn2Cc1ccc(C(F)(F)F)cc1
- IC50 [1]: 52.2 µM
- inhibition [2]: 65%

Compound: COc1ccc2c(c1)c(C(=O)C1=C(O)C(=O)OC1)cn2Cc1c(C)cc(C)cc1C
- IC50 [1]: 33.2 µM
- inhibition [2]: 82%

Compound: COc1ccc2c(c1)c(C(=O)/C=C(\O)C(=O)O)cn2Cc1ccc(C(F)(F)F)cc1C(F)(F)F
- inhibition [2]: 33%

Compound: Cc1cc(C)c(Cn2cc(C(=O)/C=C(\O)C(=O)O)c3cc(Cl)ccc32)c(C)c1
- IC50 [1]: > 100 µM
- inhibition [2]: 59%

Compound: Cc1cc(C)c(Cn2cc(C(=O)C3=C(O)C(=O)OC3)c3cc(F)ccc32)c(C)c1
- CC50 [3]: 107 µM
- IC50 [1]: 5.6 µM
- inhibition [2]: 81%
- selectivity ratio [4]: 2
- EC50 [5]: 49 µM

From ChEMBL document CHEMBL3232966, “A new potential approach to block HIV-1 replication via protein-protein interaction and strand-transfer inhibition” (Bioorg Med Chem, 2014)
